Calls of active or inactive are those of the source. The calls are words filed in the database; no cut-off is given here. Bounds are passed on as bounds.

The results in this text go back to ChEMBL document CHEMBL1153331, “Antitumour and antimalarial activity of artemisinin-acridine hybrids” (Bioorg Med Chem Lett, 2009).

For assay [1], the system named is Plasmodium falciparum. The assay is described as follows: Antimalarial activity after 48 hrs against chloroquine-sensitive Plasmodium falciparum 3D7 by [3H]hypoxanthine uptake. It is filed as functional, organism-based.
Assay [2] has as its system MCF7. The assay is described as follows: Cytotoxicity against human MCF7 cells after 72 hrs by MTT assay. It counts as functional, cell-based. The conditions noted are these: MCF7, 72 h. (In general: Tetrazolium dyes change colour on reduction, which living cells bring about.)
The test system of assay [3] is HL-60. The assay is described as follows: Cytotoxicity against human HL60 cells after 72 hrs by MTT assay. The conditions noted are these: HL-60, 72 h. It counts as functional, cell-based. The procedure, abridged: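 MTT viability: 2.5 × 10^4 cells/well in triplicate, exposed to 0.01–100 µM compound for 72 h at 37 °C, 5% CO2; MTT 3 h at 37 °C, SDS/DMF lysis 4 h; absorbance 570 nm (reference 590 nm); expressed as % of vehicle-only cells; IC50 from individual inhibition curves; means of three experiments with SD.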

The subject of assay [4] is MDA-MB-231. The assay is described as follows: Cytotoxicity against human MDA-MB-231 cells after 72 hrs by MTT assay. It counts as functional, cell-based. The conditions noted are these: MDA-MB-231, 72 h.
The nature of assay [5]: Cytotoxicity against human HT29-AK cells after 72 hrs by MTT assay. It is filed as functional, cell-based.
Assay [6] has as its system HL-60. The assay is described as follows: Induction of apoptosis in human HL60 cells assessed as induction of mitochondrial membrane depolarization at 1 uM by tetramethylrhodamine ethyl ester-based flow cytometry. It is filed as functional, cell-based. The procedure, abridged: (§1)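 HL60 cells treated 24 h; 5 × 10^5 cells washed in HBSS, loaded with 50 nM TMRE in HBSS for 10 min at 37 °C; ≥500 cells read by flow cytometry on FL-2 to score depolarised mitochondria; mean ± SD of three independent experiments, Mann-Whitney U vs drug blank.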
(In general: In flow cytometry, cells or beads pass a laser one at a time.)

The subject of assay [7] is HL-60. The assay is described as follows: Induction of apoptosis in human HL60 cells assessed as induction of mitochondrial membrane depolarization at 10 uM after 24 hrs by tetramethylrhodamine ethyl ester-based flow cytometry. It counts as functional. A digest of the protocol:
as §1

Assay [8] deals with HL-60. The assay can be described thus: Induction of apoptosis in human HL60 cells assessed as induction of mitochondrial membrane depolarization by tetramethylrhodamine ethyl ester-based flow cytometry. It counts as functional, cell-based. A digest of the protocol:
as §1

The subject of assay [9] is HL-60. The assay is described as follows: Induction of apoptosis in human HL60 cells assessed as accumulation at sub-G0/G1 phase after 24 hrs by propidium iodide-based flow cytometry. It is filed as functional, cell-based. A digest of the protocol: (§2)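 HL60 cells treated 24 h; 1 × 10^6 cells washed in HBSS, fixed in ice-cold 70% ethanol at −20 °C for 2 h, stained with PI (40 µg/mL) plus RNase 0.1 mg/mL and 3.8 mM sodium citrate in PBS, 30 min at 37 °C; ≥5000 cells read on FL-2; sub-G0/G1 fraction from DNA content; mean ± SD of three independent experiments, Mann-Whitney U vs drug blank.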

The test system of assay [10] is HL-60. The assay can be described thus: Induction of apoptosis in human HL60 cells assessed as accumulation at sub-G0/G1 phase at 10 uM after 24 hrs by propidium iodide-based flow cytometry. It is filed as functional. The procedure, abridged: as §2
Assay [11] concerns HL-60. The assay is described as follows: Induction of apoptosis in human HL60 cells assessed as caspase-3 activation after 24 hrs by Western blot analysis. It is filed as functional, cell-based. The procedure, abridged:
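HL60 cells treated 24 h with 0.5, 1.0, 5 or 10 µM alongside untreated control; 3 × 10^6 cells washed and sonicated, protein by Bradford; 20 µg per lane denatured 3 min at 95 °C, resolved on 14% SDS–PAGE, transferred to nitrocellulose; read-out pro-caspase-3 (32 kDa) and processed active subunit.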
Background: Immunoblotting shows a protein as a band on a membrane.

For assay [12], the system named is Calf thymus DNA. The assay can be described thus: Binding affinity to calf thymus DNA assessed as change in thermal melting temperature at compound to polynucleotide ratio of 0.3 at pH 7 by thermal melting analysis. The conditions noted are these: Bos taurus.
Assay [13] concerns Calf thymus DNA. The assay is described as follows: Binding affinity to calf thymus DNA by fluorimetric binding titration study. It is filed as nucleic-acid assay. The conditions noted are these: Bos taurus.
In assay [14] the test system is Calf thymus DNA. The assay can be described thus: Binding affinity to calf thymus DNA assessed as intercalation into double helix by circular dichroism analysis. It counts as nucleic-acid assay. The conditions noted are these: Bos taurus. The procedure, abridged: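 CD spectra of ct-DNA (1 × 10^-5 mol dm^-3) titrated at various r = [compound]/[ctDNA], change followed at 280 nm; induced acridine CD band at ct-DNA 1 × 10^-4 mol dm^-3; pH 7 Na cacodylate buffer, I = 0.05 M.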

The test system of assay [15] is Nucleic Acid. The assay can be described thus: Binding affinity to poy A-poly U RNA assessed as intercalation into double helix by circular dichroism analysis. It is filed as nucleic-acid assay.
In assay [16] the test system is Nucleic Acid. The assay is described as follows: Binding affinity to poy A-poly T DNA assessed as change in thermal melting temperature at compound to polynucleotide ratio of 0.3 at pH 7 by […]. It counts as nucleic-acid assay. A digest of the protocol: (§3)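 Thermal melting of ds-polynucleotides at r = [compound]/[polynucleotide] = 0.3, pH 7 Na cacodylate buffer 0.02 M (I = 0.005 M; poly A–poly T at I = 0.05 M); ΔTm reported, error ±0.5 °C.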

For assay [17], the system named is Nucleic Acid. The assay is described as follows: Binding affinity to poy A-poly U RNA assessed as change in thermal melting temperature at compound to polynucleotide ratio of 0.3 at pH 7 by […]. It is filed as nucleic-acid assay. A digest of the protocol:
as §3

For assay [18], the system named is Nucleic Acid. The assay can be described thus: Binding affinity to poy A-poly U RNA by fluorimetric binding titration study. It counts as nucleic-acid assay.

For the compound `COc1ccc2nc3cc(Cl)ccc3c(NCCCCNC(=O)C[C@H]3O[C@@H]4O[C@@]5(C)CC[C@H]6[C@H](C)CC[C@@H]([C@H]3C)[C@@]46OO5)c2c1`, the concentration for half-maximal inhibition (IC50) – broadly, the concentration that inhibits the measured activity by half – in [1] was 0.0203 µM; in assay [2], 11.7 µM; in [3] it was 1.58 µM; in assay [4], 43.3 µM; in assay [5], 247 µM.

In the case of `COc1ccc2nc3cc(Cl)ccc3c(NCCCNC(=O)C[C@H]3O[C@@H]4O[C@@]5(C)CC[C@H]6[C@H](C)CC[C@@H]([C@H]3C)[C@@]46OO5)c2c1`, the 50% inhibitory concentration (IC50) stood at 0.0224 µM in assay [1]; 11.8 µM in assay [2]; 3.08 µM in assay [3]; 11.6 µM in assay [4]; 9.91 µM in assay [5]. For the same compound, the result in assay [6] was Active. The Activity is 98% in [7]; “Dose-dependent effect” in assay [8]; “Dose-dependent effect” in assay [9]; 57% in assay [10]; “Dose-dependent effect” in assay [11].

As to `COc1ccc2nc3cc(Cl)ccc3c(N3CCN(C(=O)C[C@H]4O[C@@H]5O[C@@]6(C)CC[C@H]7[C@H](C)CC[C@@H]([C@H]4C)[C@@]57OO6)CC3)c2c1`, the IC50 in [1] was 0.29 µM; in [2] it was 3.51 µM; in [3], 0.56 µM; in assay [4], 21.1 µM; in [5], more than 750 µM.

For `COc1ccc2nc3cc(Cl)ccc3c(NCCNC(=O)C[C@H]3O[C@@H]4O[C@@]5(C)CC[C@H]6[C@H](C)CC[C@@H]([C@H]3C)[C@@]46OO5)c2c1`, the half-inhibitory concentration (IC50) in assay [1] stood at 0.00596 µM; in assay [2], 13.7 µM; in assay [3] it was 1.17 µM; in [4] it was 49 µM; in assay [5], 194 µM. Also, the ΔTm – broadly, the change in melting temperature against a reference sample – in assay [12] was 3.1 °C; in [16], 0.6 °C; in assay [17] it was 2.4 °C. In addition, the Ks in [13] and in [18] was 1 ×10⁶ /M in each case. For the same compound, the result in [14] and in assay [15] was inactive.

Regarding `COc1ccc2nc3cc(Cl)ccc3c(NCCN)c2c1`, the ΔTm in [12] was 9.3 °C; in [16], 2.9 °C; in [17], 2.2 °C. For the same compound, the Ks in assay [13] and in [18] was 1 ×10⁶ /M throughout. Also, the concentration for half-maximal inhibition (IC50) in assay [3] came out at 12.5 µM; in [4], 8.12 µM; in assay [5], 6.57 µM.

Consider `C[C@H]1[C@@H](O)O[C@@H]2O[C@@]3(C)CC[C@H]4[C@H](C)CC[C@@H]1[C@@]24OO3` [ARTENIMOL], for which the IC50 in [1] came to 0.0023 µM; in assay [2], 45.2 µM; in [4], 99.8 µM; in assay [5] it was 16.1 µM.
